Consider two compounds from ChEMBL document CHEMBL3877303 (J Med Chem, 2017).

The target in data set [1] is T1, Mast/stem cell growth factor receptor Kit (Homo sapiens, UniProt P10721). The experiment in a line: Inhibition of c-KIT mediated signaling pathways assessed as reduction in S6K phosphorylation at T389 in human GIST882 cells at 0.03 to 10 uM measured after 2 hrs by immunoblotting. The format is cell-based. Summed up:
(§1)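 After an ice-cold PBS wash, cells were lysed in RIPA buffer (50 mM Tris pH 8.0) with protease and phosphatase inhibitors, and protein was quantified by BCA. Lysates were run on SDS-PAGE, transferred to PVDF and blocked in 5% milk/TBST. Phospho- and total proteins were probed by immunoblot with ECL detection; β-actin served as loading control.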
Background: In western blotting, separated proteins are transferred to a membrane and probed.

Data set [2] in a line: Anticancer activity against human GISTT1 cells xenografted in nu/nu mouse assessed as tumor weight at 25 mg/kg, po administered daily via oral gavage measured 21 days post compound treatment (reference value: 2.86 g).
Data set [3] is described as follows: AUC (0 to infinity) in Sprague-Dawley rat at 10 mg/kg, po. Type of data set: ADME, organism-based. Also noted: dose 10 mg/kg, time infinity, route oral. Conditions: in vivo. Summed up: (§2)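 Male Sprague-Dawley rats aged six to eight weeks were fasted overnight and then dosed iv or orally. Blood (~0.2 mL) was drawn from the jugular vein into heparin and kept on ice. Sampling was at 1 min to 8 h for iv and 5 min to 24 h for oral. Plasma was separated by centrifugation at 2-8 °C and stored at -80 °C until analysis.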

The test system of another data set is BaF3. The experiment in a line: Inhibition of BCR/ABL p210 fusion protein T315I mutant (unknown origin) expressed in BAF3 cells assessed as growth inhibition measured after 72 hrs by CellTiter-Glo or CCK8 assay. Type of data set: cell-based. Conditions: Homo sapiens. Put shortly: (§3)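 BaF3 lines were made by retroviral transduction with kinase-fusion MSCV vectors packaged in HEK293T cells. Cells were selected with puromycin for 48 h, then selected again without IL-3 so growth depends on the introduced kinase. […] They were seeded at 1 to 2.5×10^4 cells/mL with compound dilutions and incubated 72 h. Viability was read by CellTiter-Glo luminescence or CCK-8 absorbance (450/655 nm), normalized to DMSO control; GI50 was curve-fitted from triplicate tests.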

The target in data set [4] is T1, Mast/stem cell growth factor receptor Kit. The experiment in a line: Inhibition of c-KIT mediated signaling pathways assessed as reduction in AKT phosphorylation at S473 in human GISTT1 cells at 0.03 to 10 uM measured after 2 hrs by immunoblotting. Type of data set: cell-based. Put shortly: as §1
A further data set deals with K562. The experiment in a line: Induction of apoptosis in human K562 cells xenografted in nu/nu mouse administered daily via oral gavage measured 28 days post compound treatment by TUNEL staining based assay. Type of data set: functional, cell-based. Summed up: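 K562 xenograft tumors from daily orally dosed mice were fixed in 10% neutral-buffered formalin and paraffin-embedded. Six-micron sections were TUNEL-stained to detect apoptotic nuclei.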
For orientation: In xenograft studies the graft and the host belong to different species.

Data set [5] addresses Platelet-derived growth factor receptor beta (Homo sapiens, UniProt P09619). The experiment in a line: Inhibition of recombinant His-tagged human PDGFR-beta cytoplasmic domain (558 to 1106 residues) expressed in baculovirus expression system measured after 1 hr by FRET based Z'Lyte assay. Summed up: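 Z'-LYTE FRET biochemical kinase assay run by Invitrogen on selected kinases identified from binding profiling; IC50 from dose-response.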

Data set [6] addresses T1, Mast/stem cell growth factor receptor Kit. In words: Inhibition of c-KIT autophosphorylation at Y703 in human GISTT1 cells at 0.03 to 10 uM measured after 2 hrs by immunoblotting. The format is cell-based. Summed up:
as §1

The target is the same in data set [7]. The experiment in a line: Inhibition of c-KIT mediated signaling pathways assessed as reduction in AKT phosphorylation at S473 in human GIST882 cells at 0.03 to 10 uM measured after 2 hrs by immunoblotting. The format is cell-based. Put shortly:
as §1

A further data set deals with GISTT1. The experiment in a line: Anticancer activity against human GISTT1 cells xenografted in nu/nu mouse assessed as tumor growth inhibition administered daily via oral gavage measured 21 days post compound treatment.
A short description of data set [8]: Cmax in Sprague-Dawley rat at 10 mg/kg, po. Type of data set: ADME, organism-based. Details: dose 10 mg/kg, route oral. As to conditions: in vivo. Put shortly:
as §2

The test system of another data set is KU812 cell line. In words: Induction of apoptosis in human KU812 cells assessed as cleavage of PARP at 0.1 to 3 uM by Western blot analysis. Type of data set: functional, cell-based. Summed up:
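Cells were treated with DMSO or serially diluted compound for the indicated periods. They were washed in ice-cold PBS and lysed in RIPA buffer with protease/phosphatase inhibitors, and protein was quantified by BCA. Lysates were resolved by SDS-PAGE, transferred to PVDF and blocked in 5% milk/TBST. Blots were probed for PARP and caspase-3, with β-actin as loading control, and detected by ECL.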

Data set [9] has as its target T1, Mast/stem cell growth factor receptor Kit. In words: Inhibition of recombinant C-terminal polyhistidine-tagged human c-KIT expressed in mammalian expression system using Tyr 06 peptide as substrate measured after 1hr by FRET based Z'Lyte assay.
The target is the same in data set [10]. The experiment in a line: Inhibition of c-KIT mediated signaling pathways assessed as reduction in S6 phosphorylation at S235/236 in human GISTT1 cells at 0.03 to 10 uM measured after 2 hrs by immunoblotting. The format is cell-based. Summed up: as §1
Data set [11] can be described thus: Anticancer activity against human K562 cells xenografted in nu/nu mouse assessed as tumor weight at 50 mg/kg administered via oral gavage measured after 28 days (reference value: 6.75 g). Type of data set: functional. Put shortly:
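Female nu/nu mice received ten million K562 cells subcutaneously in the right flank, in PBS mixed 1:1 with Matrigel. Daily oral gavage began at 200-400 mm³ tumor size, with 4 or 5 mice per group. Dosing was 25, 50 or 100 mg/kg/d or vehicle (0.5% methylcellulose/0.4% Tween80) for 28 days. Body weight and tumor size were normalized to initial values, and final tumor weight was recorded. Data are mean ± SEM.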

In data set [12] the target is T1, Mast/stem cell growth factor receptor Kit. In words: Inhibition of c-KIT mediated signaling pathways assessed as reduction in S6 phosphorylation at S235/236 in human GIST882 cells at 0.03 to 10 uM measured after 2 hrs by immunoblotting. The format is cell-based. Summed up: as §1
In data set [13] the test system is Mast/stem cell growth factor receptor Kit (Homo sapiens), P10721 [V559D,T670I]. The experiment in a line: Inhibition of Tel-fused c-KIT T670I/V559D double mutant (unknown origin) expressed in BAF3 cells assessed as growth inhibition measured after 72 hrs by CellTiter-Glo or CCK8 assay. The format is cell-based. Put shortly:
as §3
(In general: In ATP-based viability assays light output follows the ATP content of the culture.)

Data set [14] is described as follows: Anticancer activity against human GISTT1 cells xenografted in nu/nu mouse assessed as tumor growth inhibition at 100 mg/kg, po administered daily via oral gavage measured 21 days post compound treatment relative to vehicle-treated control. Conditions: 504 h, read-out: GI.
Data set [15] in a line: Cell cycle arrest in human K562 cells assessed as accumulation at G0/G1 phase at 0.3 uM after 24 hrs by propidium iodide/RNase staining based flow cytometry. The format is functional. Summed up: (§4)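 Cells were exposed to serially diluted compound, then fixed in cold 70% ethanol overnight at -20 °C. They were stained with PI/RNase buffer for DNA-content cell-cycle analysis.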

The target of data set [16] is T1, Mast/stem cell growth factor receptor Kit. Conditions: GISTT1, 1 uM.
The target is the same in data set [17]. As to conditions: GISTT1, 1 uM. The source holds these as a separate data set.
The target is the same in data set [18]. Conditions: 1 uM.
The nature of data set [19]: Cell cycle arrest in human GISTT1 cells assessed as accumulation at G0/G1 phase at 1 uM after 24 hrs by propidium iodide/RNase staining based flow cytometry. Type of data set: functional. Put shortly: as §4

Active and inactive are the calls of the source. No cut-off for these calls is given here.

T1 sequence (P10721 whole entry): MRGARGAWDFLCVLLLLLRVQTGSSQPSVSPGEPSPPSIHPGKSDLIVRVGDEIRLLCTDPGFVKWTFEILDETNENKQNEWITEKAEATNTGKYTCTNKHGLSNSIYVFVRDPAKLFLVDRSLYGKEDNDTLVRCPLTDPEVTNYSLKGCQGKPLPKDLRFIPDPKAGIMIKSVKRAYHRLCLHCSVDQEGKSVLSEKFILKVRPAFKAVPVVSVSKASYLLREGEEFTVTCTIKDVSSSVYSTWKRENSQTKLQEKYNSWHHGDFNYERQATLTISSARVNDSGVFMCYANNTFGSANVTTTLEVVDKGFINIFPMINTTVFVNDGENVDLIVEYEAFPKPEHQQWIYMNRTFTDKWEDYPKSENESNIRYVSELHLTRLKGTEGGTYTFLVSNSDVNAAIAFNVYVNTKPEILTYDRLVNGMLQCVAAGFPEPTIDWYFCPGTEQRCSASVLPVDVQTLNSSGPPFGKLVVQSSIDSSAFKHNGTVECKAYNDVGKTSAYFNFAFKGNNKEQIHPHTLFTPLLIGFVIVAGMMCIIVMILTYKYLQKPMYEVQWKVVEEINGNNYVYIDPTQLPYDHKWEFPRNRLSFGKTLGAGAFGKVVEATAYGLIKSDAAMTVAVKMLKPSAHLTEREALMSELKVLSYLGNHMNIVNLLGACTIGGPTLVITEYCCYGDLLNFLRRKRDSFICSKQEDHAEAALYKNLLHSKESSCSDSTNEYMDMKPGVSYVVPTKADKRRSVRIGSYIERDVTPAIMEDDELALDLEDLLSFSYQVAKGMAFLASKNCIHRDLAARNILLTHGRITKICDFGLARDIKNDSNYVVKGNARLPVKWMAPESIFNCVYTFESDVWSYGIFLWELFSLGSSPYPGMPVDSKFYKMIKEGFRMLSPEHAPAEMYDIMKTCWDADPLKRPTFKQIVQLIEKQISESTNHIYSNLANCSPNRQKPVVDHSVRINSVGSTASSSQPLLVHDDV
Platelet-derived growth factor receptor beta, sequence (P09619 whole entry, the tested form may be a part): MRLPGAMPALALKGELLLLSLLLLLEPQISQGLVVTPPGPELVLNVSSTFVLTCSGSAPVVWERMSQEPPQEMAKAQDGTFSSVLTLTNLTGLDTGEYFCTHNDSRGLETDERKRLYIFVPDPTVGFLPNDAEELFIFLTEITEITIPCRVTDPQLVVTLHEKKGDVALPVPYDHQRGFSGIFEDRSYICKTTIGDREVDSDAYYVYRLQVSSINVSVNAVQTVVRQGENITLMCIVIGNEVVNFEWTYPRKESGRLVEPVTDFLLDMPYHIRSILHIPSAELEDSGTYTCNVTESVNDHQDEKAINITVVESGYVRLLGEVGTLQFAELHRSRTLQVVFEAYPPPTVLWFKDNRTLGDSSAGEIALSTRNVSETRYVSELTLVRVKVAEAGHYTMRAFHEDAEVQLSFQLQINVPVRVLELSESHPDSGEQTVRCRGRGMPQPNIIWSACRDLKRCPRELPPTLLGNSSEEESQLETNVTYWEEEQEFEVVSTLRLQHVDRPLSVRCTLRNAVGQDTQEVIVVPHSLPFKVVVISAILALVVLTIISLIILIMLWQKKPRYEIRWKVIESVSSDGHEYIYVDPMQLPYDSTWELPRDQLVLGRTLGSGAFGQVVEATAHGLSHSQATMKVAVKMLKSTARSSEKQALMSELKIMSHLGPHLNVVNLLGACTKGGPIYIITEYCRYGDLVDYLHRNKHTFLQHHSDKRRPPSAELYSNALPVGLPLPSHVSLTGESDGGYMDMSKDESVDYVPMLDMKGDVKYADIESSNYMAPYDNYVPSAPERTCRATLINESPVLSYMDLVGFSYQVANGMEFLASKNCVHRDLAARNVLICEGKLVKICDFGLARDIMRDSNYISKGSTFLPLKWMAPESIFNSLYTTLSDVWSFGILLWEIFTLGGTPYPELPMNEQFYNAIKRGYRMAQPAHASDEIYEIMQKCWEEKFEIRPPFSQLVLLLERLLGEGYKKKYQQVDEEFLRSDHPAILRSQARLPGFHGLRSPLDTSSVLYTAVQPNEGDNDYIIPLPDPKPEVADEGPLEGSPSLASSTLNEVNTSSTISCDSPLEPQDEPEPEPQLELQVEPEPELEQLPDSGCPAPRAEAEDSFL
Mast/stem cell growth factor receptor Kit (Homo sapiens), P10721 [V559D,T670I], sequence (P10721 whole entry V559D/T670I, the tested form may be a part): as the sequence (P10721 whole entry) above, with V559D, T670I counted along it

In general, AUC(0-inf) refers to the area under the concentration-time curve extrapolated to infinity. As usually defined, the GI50 is the concentration giving 50% growth inhibition. By IC50 is commonly meant the concentration needed to halve the response being measured. Broadly, the Cmax is the peak of the concentration-time curve. Consider `Cc1ccc(C(=O)N2CCC(Oc3cc(NC(=O)c4ccc(CN5CCN(C)CC5)c(C(F)(F)F)c4)ccc3C)CC2)cn1`, for which the inhibition entry in data set [1], in data set [4], in data set [6], in data set [7], in data set [10] and in data set [12] was “Active” each time. Besides, the results for the Activity (in [2]; in the data set on K562; in data set [11]) were 2.2 g, “Dose-dependent effect” and 6.51 g, respectively. The same compound had an area under the curve AUC(0-inf) in [3] of 2430 ng·h/mL. Besides, the GI50 in the data set on BaF3 is above 10 µM; in data set [13], 1.01 µM. For the same compound, the IC50 in data set [5] is 0.08 µM; in data set [9], 0.075 µM. Further, in the data set with GISTT1, the TGI entry was “Dose-dependent effect”. The compound further gave a maximum concentration (Cmax) in data set [8] of 223 ng/mL. The result (with KU812 cell line; in data set [15]) was Active. In addition, the inhibition in vivo at 100 mg/kg in [14] was determined as 46.5%.

Turning to `Cc1ccc(NC(=O)c2ccc(CN3CCN(C)CC3)cc2)cc1Nc1nccc(-c2cccnc2)n1` [IMATINIB], the inhibition result in data set [16], in [17] and in data set [18] was “Active” in each case. The result in data set [19] was Active.
